Screens from PubChem BioAssay.
INS-1E GSIS act: GLuc luminescence reporter in INS-1E cells, primary screen for activators of glucose-dependent secretion of insulin | activation, % at 16.6 µM | hit rate 0.61% among 370,000 | AID 743287, 2014 | INS-1E GLuc reporter insulin secretion, 2-3 h;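 active means lowest replicate activation of at least 40%, so every replicate reaches that level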;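 further: 0% = median of neutral control wells and 100% = median of IBMX positive control wells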
dFosB act: activators of delta FosB homodimer, primary screen, biochemical, fluorescence polarization, TAMRA-CDK5 oligo, single point. AID 493131, 2011. purified delta FosB; percent of positive-control signal above neutral wells. activation, % at 25 µM. Protein FosB (Mus musculus), P13346. hit rate 0.99% among 340,000;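 active means mean activation above about 17%, with every replicate also reaching it, limit read from the data, passing the limit was not always enough; inconclusive means only one of the two conditions met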
Target sequence (P13346 whole entry, looked up): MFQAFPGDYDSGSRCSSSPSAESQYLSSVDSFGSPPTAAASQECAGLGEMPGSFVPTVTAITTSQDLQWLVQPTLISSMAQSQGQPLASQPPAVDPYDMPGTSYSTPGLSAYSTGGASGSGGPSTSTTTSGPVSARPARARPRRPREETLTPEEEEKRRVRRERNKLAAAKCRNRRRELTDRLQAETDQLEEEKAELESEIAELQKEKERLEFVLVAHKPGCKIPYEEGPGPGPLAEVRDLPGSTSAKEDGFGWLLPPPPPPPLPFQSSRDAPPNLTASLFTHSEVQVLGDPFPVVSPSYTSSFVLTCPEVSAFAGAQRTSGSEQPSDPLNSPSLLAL
Rtt109 HAT inh: inhibitors of C. albicans Rtt109/Vps75 HAT, primary screen, biochemical, ThioGlo CoA-SH fluorescence, plate reader. Histone acetyltransferase RTT109 (Candida albicans (strain SC5314 / ATCC MYA-2876)), …. purified Rtt109/Vps75, 4 h. inhibition, % at 34.9 µM. hit rate 0.16% among 330,000. AID 540336, 2011;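 active means inhibition of at least 50% in every replicate; inconclusive means best replicate reaches 50% inhibition but some replicates fall short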
miR122 inh: miR-122 Renilla sensor signal increase in Huh7, primary screen, miR-122 inhibitor project, cell-based, single point, plate reader. activation (reporter increase), % at 12.5 µM. AID 602342, 2012. Huh7 miR-122 Renilla luciferase sensor, 48 h; neutral wells = 0, positive control = 100. hit rate 0.3% among 340,000;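 active means mean replicate activation score at least 90 and every replicate individually at or above 90; inconclusive means only one of the two criteria met; inactive means neither criterion met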;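 further: higher luciferase means less miR-122 activity so hits act as miR-122 inhibitors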
Env fusion inh: inhibitors of HIV-1 Env-driven cell-cell fusion, primary screen, HeLa-JRFL effector, CEM21 target cells, luciferase; inhibition, % at 12.3 µM; hit rate 1.1% among 360,000;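 active means mean replicate inhibition score of at least 50 and every replicate individually at or above 50; inconclusive means only one of the two criteria met; inactive means mean below 50 and not all replicates reaching 50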;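 further: 0% = plate neutral controls and 100% = maraviroc near 300 nM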
Cneo AK release: Cryptococcus neoformans cell lysis inducers, primary screen, AK release luminescence, single concentration; C. neoformans lysis, adenylate kinase release luminescence, 4 h; normalised: neutral wells 0, clomiphene wells 100; lysis activity, % at 15 µM; hit rate 0.2% among 360,000; AID 651654, 2012;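 active means mean lysis activity across replicates of at least 80%, whatever share of replicates individually reach that level; inactive means mean lysis activity below 80%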
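Assay system: log-phase C. neoformans yeast / Quantity: yeast cell density of 5 × 10^6 cells/mL / Medium: fresh YPD growth medium / Compound: single dose / Timing: static 4 h at 37 °C with compound, 1 h detection / Measured by: adenylate kinase release luminescence / Read-out: lysis from increased AK signal / Benchmarks: Clomiphene as positive lysis control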
* = called active by the depositor; i = inactive; ? = inconclusive; · = not tested or not shown; [ ] = remark or other dose. The list is not random: actives were taken first. Their share in the collection is about 2.4%.

SMILES	INS-1E GSIS act	dFosB act	Rtt109 HAT inh	miR122 inh	Env fusion inh	Cneo AK release
CCC(=O)N(C)C[C@H]1Oc2cc(-c3ccc(OC)cc3)ccc2S(=O)(=O)N([C@H](C)CO)C[C@@H]1C	-10	·	·	3[16.7 µM]	-1[16.7 µM]	-3
CC(C)C[C@H]1CNC(=S)N1C[C@H]1CCCN1C[C@H](Cc1ccc(O)cc1)N1C[C@H](Cc2ccccc2)N(CC2CCCCC2)C1=S	9	·	·	-3	112*	1
CC=Cc1ccc2n(c1=O)C[C@H]1[C@H](CO)[C@@H](C(=O)NCCC)N(CC3CCOCC3)[C@@H]21 (mixture of isomers)	9	·	·	0[16.7 µM]	·	1
CCC(=O)N[C@@H]1C=C[C@@H](CC(=O)NCc2ccc(OC)cc2)O[C@H]1CO	3	·	·	5[16.7 µM]	-3[16.7 µM]	0
CCC(=O)N1CC(=O)N2[C@H](CO)[C@H](c3ccc(C#Cc4cccc(F)c4)cc3)[C@@H]2C1	-16	·	·	·	·	·
CCOc1ccc(Br)cc1S(=O)(=O)Nc1ccc(Cl)c(S(=O)(=O)N(CC)c2ccccc2)c1	-15	-8	-3	281*	-4	1
O=C(C[C@H]1C[C@@H]2c3cc(NC(=O)c4cccnc4)ccc3O[C@@H]2[C@H](CO)O1)NCc1cccnc1	2	·	·	0[16.7 µM]	3[16.7 µM]	-1
CC(C)(C)c1cc(C(=O)NNc2cccc(Cl)c2)n(Cc2ccccc2)n1	-38	-5	-1	126*	11	-1
CN1CCN(CCCNC(=O)c2ccc(/C=C3\Oc4ccccc4N(Cc4ccccc4F)C3=O)cc2)CC1	93*	-332	-19	·	2	108*
CC(=O)N1CCCCN2[C@H](C1)[C@@H](c1ccc(C#Cc3ccccc3F)cc1)[C@@H]2CO	-20	·	·	-5[16.7 µM]	·	-1
Cc1ccc(CCNC(=O)Cn2ncc3c([nH]c4ccccc43)c2=O)cc1	-8	6	3	-4	-4	0
C(=Cc1cnc2ccccc2n1)c1ccc2c(c1)OCO2	3	·	·	-7	68*	-7
Cc1onc(-c2c(F)cccc2Cl)c1C(=O)Nc1sc2c(c1C(N)=O)CCC2	-5	-2	2	12	62*	-2
C[C@H]1CN([C@@H](C)CO)C(=O)c2cccc(NC(=O)c3ccncc3)c2O[C@@H]1CN(C)C(=O)Nc1cccc2ccccc12	24	·	·	12[16.7 µM]	66*[16.7 µM]	1
CC(C)Cn1c(Cc2ccccc2)n[nH]c1=S	55*	-3	1	-2	·	2
COc1ccc2c3c(n(C)c2c1)[C@@H](CO)N(C(=O)Cc1ccccn1)CC31CN(Cc2ccccn2)C1	7	·	·	·	·	·
O=C(N[C@H]1CC[C@@H](CCNS(=O)(=O)c2ccccc2)O[C@H]1CO)c1cccc(F)c1	-14	·	·	·	3[16.7 µM]	2
CCN(CC)Cc1c(O)ccc2c1O/C(=C\C=C\c1ccccc1)C2=O	-3	-8	-24	278*	i	-3
COc1cccc(NC(=O)N(C)C[C@@H]2Oc3cc(C#Cc4ccc(F)cc4)ccc3S(=O)(=O)N([C@@H](C)CO)C[C@@H]2C)c1	8	·	·	1[16.7 µM]	-10[16.7 µM]	1
COc1ccc(C(C(=O)NC2CCCC2)n2c(Cc3cc(F)cc(F)c3)nc3ccccc32)cc1 (stereo not given)	-25	·	·	·	33	·
O=C(NCc1ccccc1Cl)C1CCCN(S(=O)(=O)c2cccc3nonc23)C1 (stereo not given)	9	39*	-4	4	2	1
C[C@H](O)C#Cc1cnc2c(c1)C(=O)N([C@H](C)CO)C[C@H](C)[C@H](CN(C)Cc1ccc(-c3ccccc3)cc1)O2	10	·	·	-6[16.7 µM]	-17[16.7 µM]	0
CC(=O)N1CCCc2cc(S(=O)(=O)Nc3ccc4c(c3)OCO4)ccc21	·	4	2	268*	-58	-4
COc1cccc(OC)c1C(=O)OCC(=O)NCCCc1ccccc1	-5	-4	1	4	1	-2
CC(C)CC#Cc1ccc2c(c1)O[C@H](CN(C)C(=O)C1CCCCC1)[C@@H](C)CN([C@H](C)CO)S2(=O)=O	-4	·	·	41[16.7 µM]	-1[16.7 µM]	1
